Measured values published in PMC6754270 (Cell chemical biology, 2019).
Several values for one entry are separate records, joined by “and”; a condition that tells them apart may be missing. Equal entries are not always repeated. Where two headings read alike, the source gives them in different places.

Key:
human VCP/p97 T688A = conditions: sensor-II variability hot-spot mutation; ref Anderson et al., 2015; cited from earlier work
[1] = biological target: T1, fidgetin-like 1 (Hs-FIGL1) (Homo sapiens, UniProt Q6PIW4); conditions: ref Cupido et al., 2019; cited from earlier work
T1 sequence (Q6PIW4 1-674): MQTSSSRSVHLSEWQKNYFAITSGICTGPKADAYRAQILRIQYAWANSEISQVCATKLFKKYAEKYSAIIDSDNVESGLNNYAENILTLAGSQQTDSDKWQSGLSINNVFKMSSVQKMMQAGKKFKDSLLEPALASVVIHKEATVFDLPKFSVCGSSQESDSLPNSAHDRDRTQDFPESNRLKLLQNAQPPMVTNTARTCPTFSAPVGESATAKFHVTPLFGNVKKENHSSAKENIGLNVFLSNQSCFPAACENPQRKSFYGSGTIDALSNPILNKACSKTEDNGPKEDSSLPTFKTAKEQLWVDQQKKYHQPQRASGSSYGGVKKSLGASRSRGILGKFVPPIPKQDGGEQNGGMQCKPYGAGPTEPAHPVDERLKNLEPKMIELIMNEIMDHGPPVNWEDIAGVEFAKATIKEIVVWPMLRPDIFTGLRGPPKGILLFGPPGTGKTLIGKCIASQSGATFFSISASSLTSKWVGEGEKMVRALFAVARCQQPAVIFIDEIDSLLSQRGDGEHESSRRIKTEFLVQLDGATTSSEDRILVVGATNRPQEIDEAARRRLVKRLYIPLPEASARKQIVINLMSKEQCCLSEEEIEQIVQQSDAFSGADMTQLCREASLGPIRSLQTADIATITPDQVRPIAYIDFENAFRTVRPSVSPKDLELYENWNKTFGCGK

[2] = biological target: spastin-AAA-Q488V (aa 445–758) (Drosophila melanogaster, UniProt Q8I0P1, Q488V); test: Differential scanning fluorimetry, spastin-AAA-Q488V; assay type: binding; conditions: 100 µM compound, vs DMSO, n=2
Sequence of spastin-AAA-Q488V (aa 445–758) (Q8I0P1 445-758 Q488V): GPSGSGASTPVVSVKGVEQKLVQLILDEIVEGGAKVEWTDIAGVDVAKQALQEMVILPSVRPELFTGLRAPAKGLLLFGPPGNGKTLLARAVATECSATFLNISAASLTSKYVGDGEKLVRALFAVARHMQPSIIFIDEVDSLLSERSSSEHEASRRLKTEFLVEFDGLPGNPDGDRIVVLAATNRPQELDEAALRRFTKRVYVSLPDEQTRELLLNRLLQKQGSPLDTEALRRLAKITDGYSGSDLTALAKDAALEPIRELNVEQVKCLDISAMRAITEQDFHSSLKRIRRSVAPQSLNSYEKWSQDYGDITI

[3] = biological target: spastin-N527C (aa 209–758) (Drosophila melanogaster, UniProt Q8I0P1, N527C); test: Steady-state ATPase activity, NADH-coupled assay, spastin-N527C; assay type: biochemical; conditions: for Change in inhibitor potency, N527C (P-loop) vs wild-type: ATPase assay, compound 4: reduction in potency
Sequence of spastin-N527C (aa 209–758) (Q8I0P1 209-758 N527C): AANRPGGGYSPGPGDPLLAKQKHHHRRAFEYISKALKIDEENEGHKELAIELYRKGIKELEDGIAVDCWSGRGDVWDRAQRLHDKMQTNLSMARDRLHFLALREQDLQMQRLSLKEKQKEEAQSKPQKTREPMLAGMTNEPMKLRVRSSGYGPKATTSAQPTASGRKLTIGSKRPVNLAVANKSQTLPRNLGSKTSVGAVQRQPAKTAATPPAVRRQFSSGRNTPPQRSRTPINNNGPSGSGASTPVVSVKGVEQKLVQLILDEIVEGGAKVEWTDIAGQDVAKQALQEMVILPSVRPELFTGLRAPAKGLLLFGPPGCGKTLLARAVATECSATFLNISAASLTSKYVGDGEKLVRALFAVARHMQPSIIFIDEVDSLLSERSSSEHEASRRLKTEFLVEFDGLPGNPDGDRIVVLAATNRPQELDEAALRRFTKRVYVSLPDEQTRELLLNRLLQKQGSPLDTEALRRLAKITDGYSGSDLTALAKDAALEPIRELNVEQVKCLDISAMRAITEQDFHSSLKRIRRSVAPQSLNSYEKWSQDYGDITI

[4] = biological target: T2, spastin-AAA-WT (aa 445–758) (Drosophila melanogaster, UniProt Q8I0P1); test: Differential scanning fluorimetry, spastin-AAA-WT; assay type: binding; conditions: 100 µM compound, vs DMSO, n=2
T2 sequence (Q8I0P1 445-758): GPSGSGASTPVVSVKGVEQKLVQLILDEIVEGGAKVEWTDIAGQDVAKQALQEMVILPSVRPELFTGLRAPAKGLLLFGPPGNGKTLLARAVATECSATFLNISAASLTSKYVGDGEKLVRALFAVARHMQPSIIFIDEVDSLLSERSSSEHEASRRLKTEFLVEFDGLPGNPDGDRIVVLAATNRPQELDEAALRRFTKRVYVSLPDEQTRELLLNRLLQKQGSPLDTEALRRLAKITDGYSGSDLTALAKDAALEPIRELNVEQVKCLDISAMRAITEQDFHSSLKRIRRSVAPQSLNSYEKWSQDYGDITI
In short: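 Drosophila spastin AAA domain (aa 445–758), expressed as a GST fusion in E. coli Rosetta, protease-cleaved and purified by anion exchange and gel filtration. Tm taken as minimum of first-derivative melt curve; n=2, range shown.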

[5] = biological target: spastin-T692A (aa 209–758) (Drosophila melanogaster, UniProt Q8I0P1, T692A); test: Steady-state ATPase activity, NADH-coupled assay, spastin-T692A; assay type: biochemical; conditions: for Change in inhibitor potency, T692A (sensor-II) vs wild-type: ATPase assay, compound 1: increase in potency
Sequence of spastin-T692A (aa 209–758) (Q8I0P1 209-758 T692A): as the sequence (Q8I0P1 209-758 N527C) above, with C319N, T484A counted along it

[6] = biological target: spastin-AAA-N527C (aa 445–758) (Drosophila melanogaster, UniProt Q8I0P1, N527C); test: Differential scanning fluorimetry, spastin-AAA-N527C; assay type: binding; conditions: 100 µM compound, vs DMSO, n=2
Sequence of spastin-AAA-N527C (aa 445–758) (Q8I0P1 445-758 N527C): as the sequence (Q8I0P1 445-758 Q488V) above, with V44Q, N83C counted along it

[7] = biological target: T3, spastin-WT (Drosophila melanogaster spastin, aa 209–758) (Drosophila melanogaster, UniProt Q8I0P1); test: Steady-state ATPase activity, NADH-coupled assay, spastin-WT; assay type: biochemical
T3 sequence (Q8I0P1 209-758): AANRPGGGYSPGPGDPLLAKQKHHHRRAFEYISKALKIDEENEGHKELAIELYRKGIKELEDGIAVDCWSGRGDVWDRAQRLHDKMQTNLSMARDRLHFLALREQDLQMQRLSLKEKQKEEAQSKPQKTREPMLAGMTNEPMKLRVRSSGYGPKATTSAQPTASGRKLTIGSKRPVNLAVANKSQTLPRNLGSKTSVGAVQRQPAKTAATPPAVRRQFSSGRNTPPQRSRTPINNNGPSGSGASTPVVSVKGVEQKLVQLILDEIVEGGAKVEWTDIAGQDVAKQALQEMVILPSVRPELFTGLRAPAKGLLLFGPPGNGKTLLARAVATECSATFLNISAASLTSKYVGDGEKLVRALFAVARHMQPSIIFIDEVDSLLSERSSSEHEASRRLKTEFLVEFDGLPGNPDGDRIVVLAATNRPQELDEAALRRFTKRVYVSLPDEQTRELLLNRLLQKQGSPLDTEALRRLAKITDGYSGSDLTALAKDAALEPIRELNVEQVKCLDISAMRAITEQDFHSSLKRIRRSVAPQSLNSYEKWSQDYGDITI

[8] = biological target: spastin-Q488V (aa 209–758) (Drosophila melanogaster, UniProt Q8I0P1, Q488V); test: Steady-state ATPase activity, NADH-coupled assay, spastin-Q488V; assay type: biochemical; conditions: for Change in inhibitor potency, Q488V (N-loop) vs wild-type: ATPase assay, compound 4: reduction in potency
Sequence of spastin-Q488V (aa 209–758) (Q8I0P1 209-758 Q488V): as the sequence (Q8I0P1 209-758 N527C) above, with Q280V, C319N counted along it

[9] = biological target: spastin-AAA-T692A (aa 445–758) (Drosophila melanogaster, UniProt Q8I0P1, T692A); test: Differential scanning fluorimetry, spastin-AAA-T692A; assay type: binding; conditions: 100 µM compound, vs DMSO, n=2
Sequence of spastin-AAA-T692A (aa 445–758) (Q8I0P1 445-758 T692A): as the sequence (Q8I0P1 445-758 Q488V) above, with V44Q, T248A counted along it

[10] = biological target: T3, spastin-WT (Drosophila melanogaster spastin, aa 209–758); conditions: ref Cupido et al., 2019; cited from earlier work
katanin (Xl-katanin) [11] = biological target: T4, katanin (Xl-katanin) (Xenopus laevis, UniProt Q9PUL2); conditions: ref Cupido et al., 2019; cited from earlier work
T4 sequence (Q9PUL2 whole entry): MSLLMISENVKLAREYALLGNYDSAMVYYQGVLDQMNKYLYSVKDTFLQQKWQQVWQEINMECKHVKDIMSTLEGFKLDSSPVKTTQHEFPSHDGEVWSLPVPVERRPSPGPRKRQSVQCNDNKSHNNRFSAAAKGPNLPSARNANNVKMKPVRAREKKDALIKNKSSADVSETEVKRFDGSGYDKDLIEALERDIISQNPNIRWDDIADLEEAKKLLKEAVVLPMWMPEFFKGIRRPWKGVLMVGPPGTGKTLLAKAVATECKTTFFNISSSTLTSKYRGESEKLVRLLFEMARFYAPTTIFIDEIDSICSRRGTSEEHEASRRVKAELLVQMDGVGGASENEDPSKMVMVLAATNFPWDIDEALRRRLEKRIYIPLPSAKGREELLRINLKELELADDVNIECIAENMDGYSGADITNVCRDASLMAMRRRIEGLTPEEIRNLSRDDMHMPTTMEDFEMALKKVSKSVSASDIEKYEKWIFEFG

katanin (Xl-katanin) [12] = biological target: T4, katanin (Xl-katanin); test: Steady-state ATPase activity of katanin; assay type: biochemical, X. laevis; conditions: 2 µM compound, 0.5 mM MgATP, n=2
VPS4B (Hs-VPS4B) = biological target: T5, VPS4B (Hs-VPS4B) (Homo sapiens, UniProt O75351); test: Steady-state ATPase activity of VPS4B; assay type: biochemical, H. sapiens; conditions: 2 µM compound, 0.5 mM MgATP, n=2
T5 sequence (O75351 1-444): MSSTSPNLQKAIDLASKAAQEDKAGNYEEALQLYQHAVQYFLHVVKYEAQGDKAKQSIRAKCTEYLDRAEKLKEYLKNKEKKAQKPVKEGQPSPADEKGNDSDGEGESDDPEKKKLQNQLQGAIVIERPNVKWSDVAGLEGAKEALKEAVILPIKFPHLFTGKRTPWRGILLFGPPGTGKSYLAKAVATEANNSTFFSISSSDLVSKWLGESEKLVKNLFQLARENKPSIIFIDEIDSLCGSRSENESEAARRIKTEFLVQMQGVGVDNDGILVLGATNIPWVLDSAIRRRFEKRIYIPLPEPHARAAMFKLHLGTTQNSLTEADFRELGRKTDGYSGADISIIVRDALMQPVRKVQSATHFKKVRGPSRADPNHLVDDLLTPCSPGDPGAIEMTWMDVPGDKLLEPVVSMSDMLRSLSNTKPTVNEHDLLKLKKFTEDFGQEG

[13] = biological target: T1, fidgetin-like 1 (Hs-FIGL1); test: Steady-state ATPase activity of fidgetin-like 1; assay type: biochemical, H. sapiens; conditions: 2 µM compound, 0.5 mM MgATP, n=2

SMILES | Observed ∆Tm, spastin-AAA-Q488V [2] | IC50 [3] | Change in inhibitor potency, N527C (P-loop) vs wild-type [3] | Observed ∆Tm, spastin-AAA-WT [4] | IC50 [5] | Change in inhibitor potency, T692A (sensor-II) vs wild-type [5] | Observed ∆Tm, spastin-AAA-N527C [6] | IC50 [8] | Change in inhibitor potency, Q488V (N-loop) vs wild-type [8] | Observed ∆Tm, spastin-AAA-T692A [9] | further results
Cc1cc2c(C(N)=O)cccc2n1-c1nc2c(c(NCc3ccccc3)n1)COCC2 [CB-5083] |  |  |  |  |  |  |  |  |  |  | Change in compound potency, T688A vs wild-type VCP/p97 (human VCP/p97 T688A): > 60 fold
Nc1nc(Nc2ccc(S(N)(=O)=O)cc2)nn1C(=O)c1c(F)cccc1F [compound 1, 4-((5-amino-1-(2,6-difluorobenzoyl)-1H-1,2,4-triazol-3-yl)amino)benzenesulfonamide] | ~ 4.5 °C | 6000 ± 1000 nM | less than 2 fold | ~ 4.5 °C | 900 ± 100 nM | ~ 7 fold | ~ 4.3 °C | 8900 ± 500 nM | less than 2 fold | ~ 6.2 °C | Effect on ATPase activity of fidgetin-like 1 [1]: blocks the ATPase activity; IC50 ([7]; IC50, inhibition of steady-state ATPase activity of spastin-WT, 0.5 mM MgATP, average ± s.d., n=3): 5700 nM and 5800 nM; Mechanism of inhibition ([7]; range of ATP concentrations, apparent K1/2 for ATP increased, kcat not altered): ATP competitive mechanism of inhibition; Effect on ATPase activity of spastin [10]: blocks the ATPase activity; Effect on ATPase activity of katanin (katanin (Xl-katanin) [11]): blocks the ATPase activity
CNC(=O)c1cccc(Nc2nc(N)n(C(=O)c3c(F)cccc3OC)n2)c1 [compound 4, 3-((5-amino-1-(2-fluoro-6-methoxybenzoyl)-1H-1,2,4-triazol-3-yl)amino)-N-methylbenzamide] | ~ 5.0 °C | 1110 ± 210 nM | ~ 4 fold | ~ 6.7 °C | 220 ± 40 nM | did not change the potency | ~ 4.5 °C | 2600 ± 150 nM | ~ 11 fold | ~ 7.2 °C | Inhibition of steady-state ATPase activity of katanin (katanin (Xl-katanin) [12]): does not substantially inhibit; Inhibition of steady-state ATPase activity of VPS4B (VPS4B (Hs-VPS4B)): does not substantially inhibit; IC50 [7]: 230 ± 20 nM; Inhibition of steady-state ATPase activity of spastin ([7]; 2 µM compound, 0.5 mM MgATP, n=2): potently inhibits; Inhibition of steady-state ATPase activity of fidgetin-like 1 [13]: does not substantially inhibit
